For test [1], the system named is MCF7. As to the kind of experiment: Anticancer activity against human MCF7 cells assessed as survival fraction at 50 uM after 48 hrs by SRB assay. It is filed as functional. The procedure, abridged:
(§1)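 Unirradiated MCF7 monolayers attached for 24 h after plating at 10⁴ cells/well, then exposed to a range of compound concentrations (dissolved in DMSO) with replicate wells per concentration. Incubated 48 h at 37 °C under 5% CO₂. Sulforhodamine B assay: fixation, 30 min 0.4% SRB/1% acetic acid, four acid washes, Tris-EDTA elution, colorimetric reading. Surviving fraction given as mean ± standard error.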

Test [2] relates to MCF7. As to the kind of experiment: Anticancer activity against human MCF7 cells assessed as survival fraction at 10 uM after 48 hrs by SRB assay. In kind it is functional. A digest of the protocol:
as §1
Background: Sulforhodamine B stains cellular protein and so reports cell mass.

Test [3] deals with MCF7. The test is described as follows: Anticancer activity against human MCF7 cells assessed as survival fraction after 48 hrs by SRB assay. As to conditions: MCF7, 48 h. It is filed as functional, cell-based. The procedure, abridged:
as §1

For test [4], the system named is MCF7. The test is described as follows: Anticancer activity against human MCF7 cells assessed as survival fraction at 100 uM after 48 hrs by SRB assay. It is filed as functional. A digest of the protocol: as §1
For test [5], the system named is MCF7. As to the kind of experiment: Anticancer activity against human MCF7 cells assessed as survival fraction at 25 uM after 48 hrs by SRB assay. It is filed as functional. A digest of the protocol:
as §1

The subject of test [6] is MCF7. The test is described as follows: Anticancer activity against 8 Gy irradiated human MCF7 cells assessed as survival fraction at 50 uM after 48 hrs by SRB assay. It is filed as functional. The procedure, abridged: (§2)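 MCF7 cells seeded at 10⁴ cells/well for 24 h, then given test compound (DMSO solution; 10, 25, 50 or 100 in the concentration series) plus a single 8 Gy γ-irradiation. Incubated 48 h, 37 °C, 5% CO₂. SRB readout: fix, stain 30 min with 0.4% SRB in 1% acetic acid, wash, solubilize in Tris-EDTA, read on ELISA reader. Surviving fraction is the mean of three values ± SE.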

In test [7] the test system is MCF7. The test is described as follows: Anticancer activity against 8 Gy irradiated human MCF7 cells assessed as survival fraction after 48 hrs by SRB assay. In kind it is functional, cell-based. As to conditions: MCF7, light or radiation study. A digest of the protocol: as §2
In test [8] the test system is MCF7. The test is described as follows: Anticancer activity against 8 Gy irradiated human MCF7 cells assessed as survival fraction at 10 uM after 48 hrs by SRB assay. In kind it is functional. A digest of the protocol:
as §2

Test [9] has as its system MCF7. As to the kind of experiment: Anticancer activity against 8 Gy irradiated human MCF7 cells assessed as survival fraction at 25 uM after 48 hrs by SRB assay. It is filed as functional. A digest of the protocol: as §2
Test [10] deals with MCF7. As to the kind of experiment: Anticancer activity against 8 Gy irradiated human MCF7 cells assessed as survival fraction at 100 uM after 48 hrs by SRB assay. In kind it is functional. The procedure, abridged: as §2

Molecules are shown by their SMILES.

For orientation: IC50 means the concentration that gives 50% inhibition. As for `CC1(C)CC(=O)C2=C(C1)N(c1ccc(S(N)(=O)=O)cc1)c1nc(CCl)[nH]c(=O)c1C2c1ccc(Cl)cc1` (stereo not drawn), the Activity was 0.731 in test [1], 0.914 in test [2], 0.625 in [4] and 0.775 in [5]. Also, the IC50 in [3] was > 100 µM.
In the same order, the values of `CC1(C)CC(=O)C2=C(C1)N(c1ccc(S(N)(=O)=O)cc1)c1ncnc(NN)c1C2c1ccc(Cl)cc1` (stereo not drawn) are 0.672, 0.94, 0.358, 0.788 and 76 µM.
Take `CC1(C)CC(=O)C2=C(C1)N(c1ccc(S(N)(=O)=O)cc1)c1nc(CC#N)[nH]c(=O)c1C2c1ccc(Cl)cc1` (stereo not drawn): the Activity in test [1] is 0.774; in test [2], 0.971; in test [4] it was 0.525; in [5], 0.901. The IC50 in test [3] was > 100 µM.
In the same order, the values of `CC1(C)CC(=O)C2=C(C1)N(c1ccc(S(N)(=O)=O)cc1)c1ncnc(Cl)c1C2c1ccc(Cl)cc1` (stereo not drawn) are 0.476, 0.843, 0.546, 0.696 and 86.5 µM.
In the same order, the values of `CC(=O)CC(=O)NC1=C(C#N)C(c2ccc(Cl)cc2)C2=C(CC(C)(C)CC2=O)N1c1ccc(S(N)(=O)=O)cc1` (stereo not drawn) are 0.648, 0.897, 0.549, 0.82 and > 100 µM.
In the same order, the values of `CC1(C)CC(=O)C2=C(C1)N(c1ccc(S(N)(=O)=O)cc1)c1nc[nH]c(=O)c1C2c1ccc(Cl)cc1` (stereo not drawn) are 0.499, 0.891, 0.468, 0.676 and 76.8 µM.
For `CC(=O)N(C(C)=O)C1=C(C#N)C(c2ccc(Cl)cc2)C2=C(CC(C)(C)CC2=O)N1c1ccc(S(N)(=O)=O)cc1` (stereo not drawn), the Activity in [1] is 0.504; in test [2], 0.895; in [4] it was 0.414; in [5], 0.773. Further, the IC50 in test [3] came out at 72.1 µM.
As to `CC1(C)CC(=O)C2=C(C1)N(c1ccc(S(N)(=O)=O)cc1)c1ncnc(N=C=S)c1C2c1ccc(Cl)cc1` (stereo not drawn), the Activity in test [1] is given as 0.419; in [2], 0.972; in test [4] it was 0.515; in test [5] it was 0.721. In addition, the IC50 in test [3] was determined as 79.6 µM.
`CC1(C)CC(=O)C2=C(C1)N(c1ccc(S(N)(=O)=O)cc1)C(N)=C(C1=NCCN1)C2c1ccc(Cl)cc1` (stereo not drawn): the Activity in [1] was 0.568; in test [2], 0.939; in [4], 0.621; in test [5] it was 0.763. The half-inhibitory concentration (IC50) in test [3] was > 100 µM.
The matching figures for `CC1(C)CC(=O)C2=C(C1)N(c1ccc(S(N)(=O)=O)cc1)C(N1C(=O)CCC1=O)=C(C#N)C2c1ccc(Cl)cc1` (stereo not drawn): 0.584, 0.93, 0.549, 0.813 and 95.2 µM.
The matching figures for `CCNC(=S)NC1=C(C#N)C(c2ccc(Cl)cc2)C2=C(CC(C)(C)CC2=O)N1c1ccc(S(N)(=O)=O)cc1` (stereo not drawn): 0.594, 0.916, 0.561, 0.837 and 99.6 µM.
For `COc1cccc2c1C(=O)c1c(O)c3c(c(O)c1C2=O)C[C@@](O)(C(=O)CO)C[C@@H]3O[C@H]1C[C@H](N)[C@H](O)[C@H](C)O1` [DOXORUBICIN], the Activity in test [1] is 0.461; in [2] it was 0.721; in test [4], 0.494.
In the case of `CC1(C)CC(=O)C2=C(C1)N(c1ccc(S(N)(=O)=O)cc1)c1nc[nH]c(=S)c1C2c1ccc(Cl)cc1` (stereo not drawn), the Activity in test [1] was found to be 0.884; in test [2] it was 0.927; in [4], 0.814; in test [5], 0.91. Besides, in [3], the IC50 was > 100 µM.
In the case of `CC(=O)NC1=C(C#N)C(c2ccc(Cl)cc2)C2=C(CC(C)(C)CC2=O)N1c1ccc(S(N)(=O)=O)cc1` (stereo not drawn), the Activity came to 0.31 in [6]; 0.446 in test [1]; 0.948 in test [2]; 0.427 in test [8]; 0.503 in test [9]; 0.137 in [10]. Moreover, the figures for the Activity in test [4] and in test [5] were 0.324 and 0.779, respectively. In addition, the figures for the IC50 in test [7] and in test [3] were 33.1 µM and 64.5 µM, respectively.
For `CC1(C)CC(=O)C2=C(C1)N(c1ccc(S(N)(=O)=O)cc1)C(NC(=O)CCl)=C(C#N)C2c1ccc(Cl)cc1` (stereo not drawn), the Activity in test [1] was found to be 0.523; in test [2] it was 0.986; in test [4] it was 0.502; in test [5] it was 0.736. The IC50 in [3] came to 84.3 µM.
In the same order, the values of `CC1(C)CC(=O)C2=C(C1)N(c1ccc(S(N)(=O)=O)cc1)C(N)=C(C#N)C2c1ccc(Cl)cc1` (stereo not drawn) are 0.429, 0.915, 0.484, 0.612 and 72.9 µM.
In the same order, the values of `CCO/C=N/C1=C(C#N)C(c2ccc(Cl)cc2)C2=C(CC(C)(C)CC2=O)N1c1ccc(S(N)(=O)=O)cc1` (stereo not drawn) are 0.498, 0.803, 0.607, 0.551 and 97.2 µM.
As for `CCOC(=O)Cn1cnc2c(c1=O)C(c1ccc(Cl)cc1)C1=C(CC(C)(C)CC1=O)N2c1ccc(S(N)(=O)=O)cc1` (stereo not drawn), the Activity in test [1] was found to be 0.653; in test [2] it was 0.954; in test [4], 0.563; in test [5] it was 0.88. In addition, in [3], the IC50 is > 100 µM.
For `CC1(C)CC(=O)C2=C(C1)N(c1ccc(S(N)(=O)=O)cc1)c1ncnc(N)c1C2c1ccc(Cl)cc1` (stereo not drawn), the Activity in test [1] is 0.495; in test [2] it was 0.886; in test [4], 0.602; in test [5], 0.612. In [3], the IC50 worked out at 96.6 µM.
As for `Cc1nc2c(c(=O)[nH]1)C(c1ccc(Cl)cc1)C1=C(CC(C)(C)CC1=O)N2c1ccc(S(N)(=O)=O)cc1` (stereo not drawn), the Activity is given as 0.45 in test [1], 0.976 in test [2], 0.557 in test [4] and 0.721 in [5]. Besides, the IC50 in [3] was found to be 85.9 µM.
Take `CC1(C)CC(=O)C2=C(C1)N(c1ccc(S(N)(=O)=O)cc1)C(N)=C(C(N)=O)C2c1ccc(Cl)cc1` (stereo not drawn): the Activity in test [6] is reported as 0.281; in test [1] it was 0.445; in test [2], 0.922; in [8] it was 0.653; in test [9], 0.517; in [10], 0.282. The Activity was found to be 0.452 in test [4] and 0.662 in test [5]. The IC50 in test [7] is 44.4 µM; in [3] it was 71.9 µM.
